Measured values reported in ChEMBL document CHEMBL1144875, “Desferrithiocin analogue based hexacoordinate iron(III) chelators” (2003).

Assays:
Monkey [1] = test: Efficiency of chelation measured as net iron excretion/total iron-binding capacity of 150 umol/kg compound administered sc in monkeys; type: functional, Cercopithecidae
Procedure, shortened: (§1)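 Cebus apella monkeys iron-overloaded with iv iron dextran (~500 mg Fe/kg), rested ≥60 days. Dosed sc as aqueous suspension or sodium salt solution (DFO in sterile H2O, 1 mL/kg). Feces and urine collected at 24 h intervals from 4 days pre-dose to 5 days post-dose; iron by flame AA. Efficiency is 2-day post-dose iron minus 4-day baseline mean, divided by theoretical output. n = 4; mean ± SEM.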

Monkey [2] = test: Efficiency of chelation measured as net iron excretion/total iron-binding capacity of 300 umol/kg compound administered po in monkeys; type: functional, Cercopithecidae
Monkey [3] = test: Efficiency of chelation measured as net iron excretion/total iron-binding capacity of 300 umol/kg compound administered sc in monkeys; type: functional, Cercopithecidae; procedure, shortened: as §1
Rattus norvegicus [4] = test: Efficiency of chelation measured as net iron excretion/total iron-binding capacity of 300 umol/kg compound administered po in rats; type: functional
Procedure, shortened: (§2)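 Bile duct-cannulated male Sprague-Dawley rats (~450 g), anesthetized with sodium pentobarbital 55 mg/kg ip. Chelator given po or sc in 40% Cremophor RH-40/water. Bile collected every 3 h for 24 h, urine at 24 h; iron by flame AA. Net excretion is treated minus control. Theoretical output assumes 1:1 or 2:1 ligand/iron by denticity. n = 4; mean ± SEM.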

Rattus norvegicus [5] = test: Efficiency of chelation measured as net iron excretion/total iron-binding capacity of 300 umol/kg compound administered sc in rats; type: functional; procedure, shortened: as §2
Monkey [6] = test: Efficiency of chelation measured as net iron excretion/total iron-binding capacity of 150 umol/kg compound administered sc in monkey; type: functional, Cercopithecidae; procedure, shortened: as §1
Monkey [7] = test: Efficiency of chelation measured as net iron excretion/total iron-binding capacity of 75 umol/kg compound administered sc in monkey; type: functional, Cercopithecidae; procedure, shortened: as §1
Rattus norvegicus [8] = test: Efficiency of chelation measured as net iron excretion/total iron-binding capacity of 150 umol/kg compound administered po in rats; type: functional; procedure, shortened: as §2
Rattus norvegicus [9] = test: Efficiency of chelation measured as net iron excretion/total iron-binding capacity of 150 umol/kg compound administered sc in rats; type: functional; procedure, shortened: as §2
Monkey [10] = test: Efficiency of chelation measured as net iron excretion/total iron-binding capacity of 150 umol/kg compound administered po in monkey; type: functional, Cercopithecidae

Row | SMILES | Efficiency (Monkey [1]) | Efficiency (Monkey [2]) | Efficiency (Monkey [3]) | Efficiency (Rattus norvegicus [4]) | Efficiency (Rattus norvegicus [5]) | Efficiency (Monkey [6]) | Efficiency (Monkey [7]) | Efficiency (Rattus norvegicus [8]) | Efficiency (Rattus norvegicus [9]) | Efficiency (Monkey [10])
1 | O=C(O)[C@H]1CSC(c2ccc(O)cc2O)=N1 | 5.6% | 5.3% | 5.3% | 2.9% | 2.1% |  |  |  |  | 
2 | O=C(O)[C@H]1CSC(c2cc(CCCOCCCOCCCc3cc(C4=N[C@@H](C(=O)O)CS4)c(O)cc3O)c(O)cc2O)=N1 |  |  |  |  |  | 2.1% | 3.2% | 0.9% | 6.5% | 
3 | CC(=O)N(O)CCCCCNC(=O)CCC(=O)N(O)CCCCCNC(=O)CCC(=O)N(O)CCCCCN [DEFEROXAMINE] |  |  |  |  |  | 5.5% |  | 1.1% | 2.8% | 0.1%
